Compound activity (PubChem)
RGS4 block – RGS4 inhibitors, primary screen, cell-based, HEK293 M3R inducible RGS4, calcium flux; Regulator of G-protein signaling 4 (Homo sapiens), P49798; B-score at 10 µM; Fluo-4 calcium flux; active compounds read high; triggered by carbachol at its EC20; 310,000 compounds, 0.45% hits; AID 463165, 2010;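 active means B-score, a plate-corrected calcium signal, over three deviations above library mean, with baseline fluorescence within five deviations of library mean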;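 further: RGS4 expression induced by doxycycline in cells with stable M3 receptor; B-score is computed from the integrated fluorescence ratio over baseline after carbachol; higher B-score means a larger calcium signal and so more RGS4 inhibition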
Target sequence (P49798 whole entry, looked up): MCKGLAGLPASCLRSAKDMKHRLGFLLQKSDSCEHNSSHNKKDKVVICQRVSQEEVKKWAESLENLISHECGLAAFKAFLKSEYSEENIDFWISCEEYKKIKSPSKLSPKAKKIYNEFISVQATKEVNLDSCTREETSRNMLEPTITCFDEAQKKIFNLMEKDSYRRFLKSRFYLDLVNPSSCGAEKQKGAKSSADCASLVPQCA
MrgX1 ag – agonists of human MrgX1 receptor, primary screen, HEK293 cells, Fluo-4 calcium flux | B-score at 10 µM | AID 588627, 2011 | 310,000 compounds, 0.44% hits | Mas-related G-protein coupled receptor member X1 (Homo sapiens), Q96LB2 | Fluo-4 calcium fluorescence, agonist mode; active compounds read high;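 active means calcium response B-score plate-corrected fluorescence ratio at least 3 library SD, with starting fluorescence B-score inside 5 SD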
Target sequence (Q96LB2 whole entry, looked up): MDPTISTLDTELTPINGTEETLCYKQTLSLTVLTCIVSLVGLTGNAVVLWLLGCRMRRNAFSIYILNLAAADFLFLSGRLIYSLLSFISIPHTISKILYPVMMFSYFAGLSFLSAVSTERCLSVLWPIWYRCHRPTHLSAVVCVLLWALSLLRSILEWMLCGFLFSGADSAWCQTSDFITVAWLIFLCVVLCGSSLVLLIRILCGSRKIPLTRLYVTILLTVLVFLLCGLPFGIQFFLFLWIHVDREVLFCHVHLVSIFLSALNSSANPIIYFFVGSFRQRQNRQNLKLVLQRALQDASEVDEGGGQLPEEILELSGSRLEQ
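Material: MrgX1-expressing HEK293 cells; input: 15,000 cells per well; doses: test compound given as first of three sequential additions; schedule: overnight plating before 1 h dye loading; technique: Fluo-4 NW calcium-flux fluorescence, kinetic read; evaluation: baseline-normalised fluorescence change ratio, B-scored; control set: plate-wise positive and negative controls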
MrgX1 antag – antagonists of human MrgX1 receptor, primary screen, HEK293 cells, Fluo-4 calcium flux. Mas-related G-protein coupled receptor member X1 (Homo sapiens), Q96LB2. BAM8-22 antagonism; active compounds read low. B-score at 10 µM. 310,000 compounds, 1.3% hits. AID 588676, 2011;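 active means calcium-response B-score plate-corrected more than 3 library SD below zero, starting fluorescence within 5 deviations, no agonist response on first addition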;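 further: peak minus trough fluorescence over baseline after final BAM8-22 challenge near maximal dose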
MrgX1 allo act – positive allosteric modulators of MrgX1, primary screen, HEK293 cells, Fluo-4 calcium flux | Mas-related G-protein coupled receptor member X1 (Homo sapiens), Q96LB2 | FDSS; active compounds read high | B-score at 10 µM | 310,000 compounds, 0.63% hits;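 active means plate-corrected calcium response at least 3 library SD above typical, normal starting fluorescence, not activating the receptor alone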;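 further: compound read alongside a low EC10 to EC30 dose of BAM8-22 agonist; peak minus trough fluorescence over baseline measured at the second addition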
RGS4 pot – RGS4 potentiators or activators, primary screen, cell-based, HEK293 M3R inducible RGS4, calcium flux. AID 463111, 2010. 310,000 compounds, 0.92% hits. B-score at 10 µM. carbachol calcium flux Fluo4; active compounds read low;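 active means B-score of the integrated calcium signal more than 4 SD below the library mean, with starting fluorescence not abnormally high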;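 further: negative B-score means reduced calcium response which marks RGS4 activation or potentiation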
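Assay system: Inducible-RGS4 HEK293 cells carrying M3 receptor | Schedule: Compound preincubation 20 min at room temperature before agonist | Signal: Kinetic calcium fluorescence imaging with Fluo4-AM dye, 2 µM | Read-out basis: B score from integrated fluorescence ratio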
Hits are given with their value; 0 = inactive; - = not tested or not shown. Shown are actives, neighbours in structure and some others; about 3.5% of the full set was active somewhere.

SMILES	RGS4 block	MrgX1 ag	MrgX1 antag	MrgX1 allo act	RGS4 pot
CSc1ccc(CN(C)Cc2cc(=O)oc3c(C)c(C)ccc23)cc1	0	0	0	0	-7.17
CC1CC(C)CN(C(=O)C(Cc2ccccc2)NC(=O)c2ccccc2)C1 (centres undefined)	0	0	0	0	0
O=C(Nc1ccncc1)c1ccc2ncsc2c1	0	0	0	0	0
O=C(Cc1cccs1)Nc1nnc(SCc2ccc(C(F)(F)F)cc2)s1	0	0	-9.1	0	0
O=C(O)/C=C/C(=O)c1ccc2c(c1)CCc1ccccc1-2	0	0	-5.2	0	0
CC1(C)c2[nH]c3ccccc3c2C[C@@H]2C(=O)N(c3ccc(F)cc3F)C(=O)N21	0	0	0	0	0
O=C(COc1ccc(Cl)cc1Cl)Nc1ccccc1F	0	0	0	0	-7.2
CCOc1ccc(NC(=O)CN(C)C(=O)c2ccc3nc(CC)c(CC)nc3c2)cc1OCC	0	0	0	7.45	0
CCOc1cc(/C=N/NC(=O)C(O)(c2ccccc2)c2ccccc2)ccc1OC(=O)c1ccco1	0	0	0	0	-10
CC(=O)Nc1ccc(NC(=S)Nc2ccc(Br)cc2)cc1	0	0	0	0	0
CN(C)c1ccc(/C=C2\SC(=S)N(Nc3ncc(C(F)(F)F)cc3Cl)C2=O)cc1	0	0	0	13.2	0
CCOC(=O)c1c(C)[nH]c(C(=O)OCc2ccccc2F)c1C	0	0	0	0	0
CCN1C(=O)/C(=C/C=C2\N(CC)c3cc(S(=O)(=O)N(C)C)ccc3N2c2ccccc2)SC1=S	0	36	0	0	0
Cc1c(Cl)ccc2c(C(=O)Nc3cc(C(C)(C)C)on3)cc(-c3ccccn3)nc12	0	0	0	0	0
O=C(Nc1ccc(C(=O)O)cc1)/C(=C\C=C\c1ccccc1)NC(=O)c1ccccc1Br	0	0	0	0	-7.7
CC(NC(=O)C12CC3CC(CC(C3)C1)C2)c1ccc(F)cc1 (centres undefined)	0	0	0	0	0
Cc1ccc(S(=O)(=O)NC(=O)c2ccc(-c3ccc(-c4ccccc4)cc3)o2)c(C)c1	0	0	0	0	-9.1
CCn1c(=O)c(C(=O)NNC(=O)c2ccc(Cl)cc2Cl)c(O)c2ccccc21	0	69	0	0	-7.8
CCCCOc1ccc(CSc2nnc(C)n2N)cc1[N+](=O)[O-]	0	0	0	0	0
CCNc1nc(NCC)n2c(SCC(=O)Nc3ccccc3[N+](=O)[O-])nnc2n1	0	0	0	0	0
COc1ccc(S(=O)(=O)N(CC(=O)NCc2ccco2)c2ccc(C)cc2)cc1OC	0	0	0	0	0
C=CCn1c(SCCOc2ccccc2)nnc1C(C)NC(=O)c1ccccc1 (centres undefined)	0	0	0	0	0
CCCOc1ccc(NC(=O)Cc2ccc(S(=O)(=O)N3CCOCC3)s2)cc1OCCC	0	0	-4.7	0	0
C=CCOc1ccc(CNCCc2ccc(S(N)(=O)=O)cc2)cc1	0	0	0	0	-7.36
Clc1ccccc1-c1nnc2n1CCCCC2	0	0	0	0	0
SMILES	RGS4 block	MrgX1 ag	MrgX1 antag	MrgX1 allo act	RGS4 pot
O=C(O)CC1Sc2nnc(COc3ccc(Cl)cc3)n2N=C1c1ccccc1 (centres undefined)	0	0	0	0	0
Cc1cccc(C(=O)OCC(=O)N2CCC(c3ccccc3)=N2)c1O	0	0	0	0	0
Cc1ccc(NC(=O)c2cccc(Oc3ccc([N+](=O)[O-])cc3)c2)c(C(=O)O)c1	0	0	0	0	0
C=CCN(c1ccc(C(=O)Nc2ccc(NC(C)=O)cc2)cc1)S(C)(=O)=O	0	0	0	0	0
Cc1nc(N)c(C#N)c(-c2ccc3c(c2)OCO3)c1C	0	0	0	0	0
CN(C)c1ccc(/C=C/c2cc[n+](C)cc2)cc1	0	37	0	0	0
CC/C(=N\NC(=O)c1ccncc1)C12CC3CC(CC(C3)C1)C2	0	0	0	0	0
COc1ccc(Cl)cc1NC(=O)CN(C)C(=O)c1ccc(N2CCCCC2)c([N+](=O)[O-])c1	0	0	0	0	0
Cc1cc(NC(=O)CSc2nnc(-c3c[nH]c4ccccc34)n2-c2ccc(Cl)cc2)no1	0	0	0	0	0
CCN1CCN(CCNC(=O)c2ccc(/C=C3/Sc4ccccc4N(Cc4cccc(Cl)c4)C3=O)cc2)CC1	0	0	0	0	-9.9
CCNc1cc(N2CCN(S(=O)(=O)c3ccc4c(c3)CCCC4)CC2)ccc1[N+](=O)[O-]	0	0	-7.49	0	0
CCn1c(C)nc2cc(C(=O)NNC(=S)NC(=O)c3ccccc3)ccc21	0	0	0	7.4	0
COc1ccc(OC)c(C(=O)NC(CC(N)=O)c2ccc(NCc3ccccn3)c([N+](=O)[O-])c2)c1 (centres undefined)	0	0	0	0	0
CC1(c2ccc(OC(F)F)cc2)NC(=O)N(CC(=O)Nc2ccc(OC(F)F)cc2)C1=O (centres undefined)	0	0	-12	0	0
CCC(C)(C)n1nnnc1CN1CCN(C(c2ccccc2)c2ccccc2)CC1	0	0	0	0	-7.5
N#C/C(=C/c1ccc(N2CCOCC2)o1)c1ccc(Br)cc1	0	38.6	0	0	0
O=C(CCCN1C(=O)/C(=C/c2cccs2)SC1=S)Nc1cccnc1	0	0	-5.6	0	0
Cc1nc2ccc(NC(=O)Cc3ccc(Br)cc3)cc2s1	0	0	0	0	0
CN(C)CCCN(C(=O)c1cc(-c2cccs2)nc2ccccc12)c1nc2ccc(F)cc2s1	0	0	0	0	0
COc1ccc(NC(=S)N(CCCN2CCCC2)Cc2ccco2)cc1	0	0	0	0	0
CC(=Nc1ccc(Br)cc1)c1sc2ccccc2c1O	0	0	0	0	0
COc1ccc(-c2nc(-c3cccs3)c(-c3cccs3)[nH]2)cc1OC	0	0	0	0	-8
C=CCNC(=O)COC(=O)c1ccc(Sc2nncn2C)c([N+](=O)[O-])c1	0	0	-5.2	0	0
COc1cc(N2CCCC2)c(OC)cc1/C=C(/C#N)c1ccc(Br)cc1	0	0	-4.59	0	0
C=CCN(CC=C)CC(O)CN(c1cc([N+](=O)[O-])ccc1OC)S(=O)(=O)c1ccccc1 (centres undefined)	0	0	0	0	0
CCCSc1nc(C)c2cc(C)cc(C)c2n1	0	0	0	0	0
CCn1c(=S)sc2c(=O)n(-c3ccccc3)c(SC)nc21	0	0	0	7.7	0
CCOC(=O)N1CCC(N2CCN(c3ccccc3)CC2)CC1	0	0	0	0	0
Cc1ccc(-c2nc3cc(N)ccc3o2)cc1	0	0	0	0	0
